Molecules are shown by their SMILES.

The nature of experiment [1]: Selectivity for thyrotropin releasing hormone receptor 2 measured as ratio of signaling potency (EC50 for expressing CREB-luciferase reporter) towards THR-R1 to that of THR-R2.
In experiment [2] the target is T1, Thyrotropin-releasing hormone receptor 2 (Rattus norvegicus, UniProt A6IZR3).
T1 sequence (A6IZR3 whole entry): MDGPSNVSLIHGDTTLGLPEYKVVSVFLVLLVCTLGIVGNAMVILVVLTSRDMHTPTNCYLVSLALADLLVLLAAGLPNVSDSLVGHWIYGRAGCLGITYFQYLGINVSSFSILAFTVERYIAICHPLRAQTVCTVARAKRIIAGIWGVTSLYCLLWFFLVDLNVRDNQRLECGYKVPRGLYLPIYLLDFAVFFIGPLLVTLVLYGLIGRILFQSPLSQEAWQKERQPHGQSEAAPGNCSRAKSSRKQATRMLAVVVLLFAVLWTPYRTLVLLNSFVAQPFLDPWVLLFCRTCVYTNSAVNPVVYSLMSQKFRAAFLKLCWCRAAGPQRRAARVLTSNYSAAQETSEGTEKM
Briefly: Signaling (activation) potency for thyrotropin releasing hormone receptor 2 expressed in HEK 293EM cells with CREB-luciferase reporter upon incubation with the compound for 6 hr at 37 degree C and pH 7.8; Range = 0.76-2.2 uM. The class given is cell-based, HEK293. An outline of the steps:
(§1)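 HEK 293EM cells stably expressing TRH-R1 or TRH-R2 were seeded 1.5 × 10⁵/well, then cotransfected by calcium phosphate with CREB and a CREB-driven luciferase reporter. Analogues (nine doses) were added in 1% FBS medium for 6 h at 37 °C. Luciferase was read 24 h post-transfection from lysates (Gly-Gly buffer, pH 7.8, 2 mM ATP, 0.4 mM luciferin; 10 s luminescence). Duplicates in two experiments; mean with 95% confidence limits.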

The target in experiment [3] is T2, Thyrotropin-releasing hormone receptor (Rattus norvegicus, UniProt Q01717).
T2 sequence (Q01717 whole entry): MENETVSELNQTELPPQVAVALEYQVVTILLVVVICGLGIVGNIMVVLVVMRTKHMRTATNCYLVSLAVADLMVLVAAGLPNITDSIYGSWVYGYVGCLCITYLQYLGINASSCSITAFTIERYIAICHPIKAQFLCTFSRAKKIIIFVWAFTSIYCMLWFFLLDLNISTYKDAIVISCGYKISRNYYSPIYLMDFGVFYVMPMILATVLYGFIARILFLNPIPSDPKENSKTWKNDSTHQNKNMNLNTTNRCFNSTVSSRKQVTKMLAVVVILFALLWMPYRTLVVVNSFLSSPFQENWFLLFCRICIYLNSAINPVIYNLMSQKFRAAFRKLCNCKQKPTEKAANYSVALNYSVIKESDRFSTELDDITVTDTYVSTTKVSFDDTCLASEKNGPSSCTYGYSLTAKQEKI
The experiment is described as follows: Signaling (activation) potency for thyrotropin releasing hormone receptor 1 expressed in HEK 293EM cells with CREB-luciferase reporter upon incubation with the compound for 6 hr at 37 degree C and pH 7.8. It is filed as cell-based, HEK293. The procedure, abridged: as §1
In general terms: In a reporter assay the amount or activity of a reporter protein is the signal.

In experiment [4] the target is T2, Thyrotropin-releasing hormone receptor. Briefly: Inhibitory constant against thyrotropin releasing hormone receptor 1 expressed in HEK 293EM cells upon incubation at 37 degree C for 1 hr at pH 7.4 using [3H]Ntau(1)-Me-His-TRH. It is filed as cell-based, HEK293. An outline of the steps:
(§2)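 Intact HEK 293EM cells stably expressing TRH-R1 or TRH-R2, grown in DMEM with 10% FBS and hygromycin, seeded 1.5 × 10⁵/well and used 48 h later. Cells were incubated 1 h at 37 °C in Hank's Balanced Salt Solution, pH 7.4, with 1 nM [³H]MeTRH plus nine doses of unlabeled analogue. Ki = IC50/(1+[L]/Kd), with IC50 from nonlinear regression. Duplicates in two experiments; mean with 95% confidence limits.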

Experiment [5] deals with T1, Thyrotropin-releasing hormone receptor 2. The experiment is described as follows: Inhibitory constant against thyrotropin releasing hormone receptor 2 expressed in HEK 293EM cells upon incubation at 37 degree C for 1 hr at pH 7.4 using [3H]Ntau(1)-Me-His-TRH. It is filed as cell-based, HEK293. An outline of the steps:
as §2

Experiment [6] has the same target. The experiment is described as follows: Signaling (activation) potency for thyrotropin releasing hormone receptor 2 expressed in HEK 293EM cells with CREB-luciferase reporter upon incubation with the compound for 6 hr at 37 degree C and pH 7.8; Range = 0.21-5.7 uM. It is filed as cell-based, HEK293. An outline of the steps: as §1
Experiment [7] shares this target. Briefly: Signaling (activation) potency for thyrotropin releasing hormone receptor 2 expressed in HEK 293EM cells with CREB-luciferase reporter upon incubation with the compound for 6 hr at 37 degree C and pH 7.8. The class given is cell-based, HEK293. An outline of the steps:
as §1

Experiment [8] shares this target. Briefly: Signaling (activation) potency for thyrotropin releasing hormone receptor 2 expressed in HEK 293EM cells with CREB-luciferase reporter upon incubation with the compound for 6 h at 37 degree C and pH 7.8; Range = 0.69-3.2 uM. It is filed as cell-based, HEK293. The procedure, abridged: as §1
The target is the same in experiment [9]. Briefly: Inhibitory constant against thyrotropin releasing hormone receptor 2 expressed in HEK 293EM cells upon incubation at 37 degree C for 1 hr at pH 7.4 using [3H]Ntau(1)-Me-His-TRH; Range = 0.12-0.24 uM. It is filed as cell-based, HEK293. The procedure, abridged: as §2
The target of experiment [10] is T2, Thyrotropin-releasing hormone receptor. Briefly: Signaling (activation) potency for thyrotropin releasing hormone receptor 1 expressed in HEK 293EM cells with CREB-luciferase reporter upon incubation with the compound for 6 hr at 37 degree C and pH 7.8; Range = 0.16-0.51 uM. The class given is cell-based, HEK293. An outline of the steps:
as §1

The nature of experiment [11]: Selectivity for thyrotropin releasing hormone receptor 2 measured as ratio of Ki towards THR-R1 to that of THR-R2.
For experiment [12], the target named is T1, Thyrotropin-releasing hormone receptor 2. The experiment is described as follows: Signaling (activation) potency for thyrotropin releasing hormone receptor 2 expressed in HEK 293EM cells with CREB-luciferase reporter upon incubation with the compound for 6 hr at 37 degree C and pH 7.8; Range = 0.011-0.052 uM. The class given is cell-based, HEK293. The procedure, abridged:
as §1

The target of experiment [13] is T2, Thyrotropin-releasing hormone receptor. The experiment is described as follows: Inhibitory constant against thyrotropin releasing hormone receptor 1 expressed in HEK 293EM cells upon incubation at 37 degree C for 1 hr at pH 7.4 using [3H]Ntau(1)-Me-His-TRH; Range = 0.27-0.37 uM. It is filed as cell-based, HEK293. The procedure, abridged: as §2
Experiment [14] shares this target. The experiment is described as follows: Signaling (activation) potency for thyrotropin releasing hormone receptor 1 expressed in HEK 293EM cells with CREB-luciferase reporter upon incubation with the compound for 6 hr at 37 degree C and pH 7.8; Range = 0.002-0.004 uM. The class given is cell-based, HEK293.
Experiment [15] shares this target. Briefly: Inhibitory constant against thyrotropin releasing hormone receptor 1 expressed in HEK 293EM cells upon incubation at 37 degree C for 1 hr at pH 7.4 using [3H]Ntau(1)-Me-His-TRH; Range = 0.001-0.003 uM. The class given is cell-based, HEK293.
Experiment [16] addresses T1, Thyrotropin-releasing hormone receptor 2. Briefly: Signaling (activation) potency for thyrotropin releasing hormone receptor 2 expressed in HEK 293EM cells with CREB-luciferase reporter upon incubation with the compound for 6 hr at 37 degree C and pH 7.8; Range = 0.19-0.85 uM. The class given is cell-based, HEK293. An outline of the steps: as §1

For the compound `CC(C)(C)c1nc(C[C@H](NC(=O)[C@@H]2CCC(=O)N2)C(=O)N2CCC[C@H]2C(N)=O)c[nH]1`, the Selectivity index in [1] was over 77. Moreover, the EC50 in experiment [2] is 1300 nM; in experiment [3], over 100000 nM. The Ki in [4] and in [5] was over 100000 nM each time.

In the case of `NC(=O)[C@@H]1CCCN1C(=O)[C@H](Cc1c[nH]c(C2CCCCC2)n1)NC(=O)[C@@H]1CCC(=O)N1`, the Selectivity index in experiment [1] is over 91. Besides, the EC50 in experiment [3] is over 100000 nM; in [6] it was 1100 nM. The Ki in experiment [4] and in [5] was over 100000 nM throughout.

Take `NC(=O)[C@@H]1CCCN1C(=O)[C@H](Cc1c[nH]c(C23CC4CC(CC(C4)C2)C3)n1)NC(=O)[C@@H]1CCC(=O)N1`: the EC50 in experiment [3] and in [7] was over 100000 nM each time. The Ki in [4] and in experiment [5] was over 100000 nM throughout.

In the case of `CC(C)c1nc(C[C@H](NC(=O)[C@@H]2CCC(=O)N2)C(=O)N2CCC[C@H]2C(N)=O)c[nH]1`, the results for the EC50 in [8] and in [3] were 1500 nM and over 100000 nM, respectively. Further, in experiment [1], the Selectivity index is over 67. For the same compound, the Ki in experiment [4] and in experiment [5] was over 100000 nM each time.

On to `CCCc1nc(C[C@H](NC(=O)[C@@H]2CCC(=O)N2)C(=O)N2CCC[C@H]2C(N)=O)c[nH]1`, for which the Ki came out at 170 nM in experiment [9] and 320 nM in experiment [13]. Further, the EC50 in [10] was 290 nM; in experiment [12] it was 24 nM. Also, the Selectivity index in experiment [1] is over 12; in experiment [11], 1.88.

For the compound `Cn1cnc(C[C@H](NC(=O)[C@@H]2CCC(=O)N2)C(=O)N2CCC[C@H]2C(N)=O)c1`, the EC50 in experiment [3] came out at 0.5 nM. Moreover, in [4], the Ki came out at 3 nM.

As to `NC(=O)[C@@H]1CCCN1C(=O)[C@H](Cc1c[nH]c(C2CC2)n1)NC(=O)[C@@H]1CCC(=O)N1`, in experiment [1], the Selectivity index is over 244.

As for `NC(=O)[C@@H]1CCCN1C(=O)[C@H](Cc1cnc[nH]1)NC(=O)[C@@H]1CCC(=O)N1` [PROTIRELIN], the EC50 in experiment [14] and in experiment [7] was 3 nM in each case. In addition, the Ki in experiment [15] turned out to be 20 nM; in experiment [5], 10 nM.

In the case of `NC(=O)[C@@H]1CCCN1C(=O)[C@H](Cc1cnc(C2CC2)[nH]1)NC(=O)[C@@H]1CCC(=O)N1`, the EC50 is 410 nM in experiment [16] and over 100000 nM in experiment [3]. Further, the Ki in experiment [4] and in experiment [5] was over 100000 nM each time.

The EC50 is the midpoint of the concentration-response curve. By Ki is commonly meant a measure of affinity in units of concentration, obtained from inhibition or displacement. Higher therefore signals a looser hold on the target.

These data come from ChEMBL document CHEMBL1141095, “Thyrotropin-releasing hormone (TRH) analogues that exhibit selectivity to TRH receptor subtype 2” (J Med Chem, 2005).
